Results published in ChEMBL document CHEMBL5346889, “Discovery of 4-oxo-N-phenyl-1,4-dihydroquinoline-3-carboxamide derivatives as novel anti-inflammatory agents for the treatment of acute lung injury and sepsis” (Eur J Med Chem, 2023).
Activity calls are given as the source filed them. The calls are words filed in the database; no cut-off is given here.

Assays:
Mus musculus [1] = assay: Protection against LPS-induced C57/BL6 mouse acute lung injury model assessed as reduction in lung wet/dry ratio at 20 mg/kg via oral gavage preincubated for 30 mins followed by LPS stimulation for 6 hrs; format: functional, organism-based; settings: time 6.5 hrs
Outline: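 Mice dosed 20 mg/kg by gavage (dexamethasone 20 mg/kg comparator), intratracheal LPS 5 mg/kg 30 min later, killed at 6 h. Right upper lobe fixed in paraformaldehyde, H&E; lung wet/dry ratio; BALF protein, total cells and neutrophils counted; n = 5 mice per group, mean ± SEM.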

[2] = Oral bioavailability in rat at 10 mg/kg; format: ADME, organism-based; settings: in vivo
Outline: (§1)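 Rats dosed intravenously at 1 mg/kg or orally at 10 mg/kg; plasma pharmacokinetic parameters AUC(0-t), Tmax, T1/2, Cmax and oral bioavailability F derived from the two routes.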

J774.A1 [3] = assay: Antiinflammatory activity in LPS-induced mouse J774.A1 cells assessed as inhibition of LPS-induced IL-6 transcription preincubated for 0.5 hrs followed by LPS stimulation for 6 hrs by RT-qPCR method; format: functional, cell-based; settings: dose 5-10 µM, time 6.5 hrs
Outline: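 J774A.1 or THP-1 cells pretreated 0.5 h at 10 or 5 μM, then LPS 0.5 μg/mL for 6 h. TRIzol RNA; IL-6, TNF-α and IL-1β transcripts by RT-qPCR, normalized to β-actin and control; 3 independent experiments, mean ± SEM.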

J774.A1 [4] = assay: Inhibition of NF-kappaB pathway in LPS-induced mouse J774.A1 cells assessed as inhibition of IkappaB-alpha degradation preincubated with compound for 2 hrs followed by LPS-stimulation and measured after 30 mins by Western blot analysis; format: cell-based; settings: dose 5-10 µM, time 2.5 hrs
Outline: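 J774A.1 cells preincubated with 10 or 5 μM or DMSO for 2 h, then LPS 0.5 μg/mL for 30 min. RIPA lysates run on 12.5% SDS-PAGE, transferred to PVDF, blocked with 5% milk; probed for IκB-α and p-p65, with GAPDH and p65 as loading controls; ECL detection; densitometry.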

[5] = Half life in rat at 1 mg/kg, iv; format: ADME, organism-based; settings: in vivo; outline: as §1
Mus musculus [6] = assay: Protection against LPS-induced sepsis in C57/BL6 mouse model assessed as improvement in survival rate at 20 mg/kg, po preincubated with compound followed by LPS stimulation for 1 hr and measured every 12 hrs by 6 days; format: functional, organism-based; settings: time 6.0 day
Outline: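 Sepsis model in C57BL/6 mice, n = 12 per group: oral 20 mg/kg, then intraperitoneal LPS 20 mg/kg 1 h later; saline control. Survival checked every 12 h and body weight every 24 h for 6 days.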

Mus musculus [7] = assay: Protection against LPS-induced sepsis in C57/BL6 mouse model assessed as reduction in demarcation between white and red pulp at 20 mg/kg, po preincubated with compound followed by LPS stimulation for 1 hr by H and E staining based analysis; format: functional, organism-based
Outline: (§2)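 Mice given 20 mg/kg orally, then intraperitoneal LPS 20 mg/kg 1 h later; n = 12 per group. Kidney, liver, heart and spleen weighed; spleen sections H&E-stained for histology.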

Mus musculus [8] = assay: Antiinflammatory activity in LPS-induced C57/BL6 mouse acute lung injury model assessed as decrease in TNF-alpha expression level at 20 mg/kg via oral gavage preincubated for 30 mins followed by LPS stimulation for 6 hrs by RT-qPCR method; format: functional, organism-based; settings: time 6.5 hrs
Outline: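 Male C57BL/6 mice, six weeks old, n = 8 per group. Dosed 20 mg/kg orally 30 min before intratracheal LPS 5 mg/kg; dexamethasone 20 mg/kg as comparator. Lung tissue collected 6 h after LPS. RNA extracted with TRIzol; IL-6 and TNF-α transcripts by RT-qPCR, normalized to β-actin; n = 5 mice per group, mean ± SEM.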

J774.A1 [9] = assay: Antiinflammatory activity in LPS-induced mouse J774.A1 cells assessed as inhibition of LPS-induced IL-6 release preincubated for 30 mins followed by LPS stimulation for 24 hrs by ELISA method; format: functional, cell-based
Outline: (§3)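 Dose-response in J774A.1 cells: 30 min pretreatment at 10, 5, 2.5 or 1.25 μM, then LPS 0.5 μg/mL for 24 h. IL-6 and TNF-α by ELISA, normalized to lysate protein; IC50 from the dose-response; 3 independent experiments, mean ± SEM.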

[10] = Tmax in rat at 10 mg/kg, po; format: ADME, organism-based; settings: in vivo; outline: as §1
Mus musculus [11] = assay: Antiinflammatory activity in LPS-induced C57/BL6 mouse acute lung injury model assessed as reduction in macrophage infiltration at 20 mg/kg via oral gavage preincubated for 30 mins followed by LPS stimulation for 6 hrs by immunohistochemical staining based analysis; format: functional, organism-based; settings: time 6.5 hrs
Outline: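 Same ALI model: 20 mg/kg oral, intratracheal LPS 5 mg/kg 30 min later, lungs at 6 h. Paraffin sections given citrate (pH 6.5) antigen retrieval, 3% H2O2 and 5% BSA block, anti-F4/80 12 h at 4 °C, HRP secondary, DAB and hematoxylin; F4/80 positivity quantified; n = 5 per group.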

THP-1 [12] = assay: Antiinflammatory activity in LPS-induced human THP-1 cells assessed as inhibition of LPS-induced TNF-alpha release preincubated for 30 mins followed by LPS stimulation for 24 hrs by ELISA method; format: functional, cell-based
Outline: (§4)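 THP-1 or LX-2 cells in DMEM with 10% FBS, 37 °C, 5% CO2. Pretreated 30 min at 10, 5, 2.5 or 1.25 μM, then LPS 0.5 μg/mL for 24 h. IL-6 and TNF-α in medium measured by ELISA, normalized to lysate total protein; mean ± SEM of 3 independent experiments.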

THP-1 [13] = assay: Antiinflammatory activity in LPS-induced human THP-1 cells assessed as inhibition of LPS-induced IL-6 release preincubated for 30 mins followed by LPS stimulation for 24 hrs by ELISA method; format: functional, cell-based; outline: as §4
Mus musculus [14] = assay: Antiinflammatory activity in LPS-induced C57/BL6 mouse acute lung injury model assessed as decrease in IL-6 level in BALF at 20 mg/kg via oral gavage preincubated for 30 mins followed by LPS stimulation for 6 hrs by ELISA; settings: time 6.5 hrs
[15] = AUC (0 to t) in rat at 1 mg/kg, iv; format: ADME, organism-based; design: dose 1 mg/kg, route iv; settings: in vivo; outline: as §1
Mus musculus [16] = assay: Protection against LPS-induced sepsis in C57/BL6 mouse model assessed as reduction of lymph node hyperplasia at 20 mg/kg, po preincubated with compound followed by LPS stimulation for 1 hr by H and E staining based analysis; format: functional, organism-based; outline: as §2
LX-2 = assay: Antiinflammatory activity in LPS-induced human LX2 cells assessed as inhibition of LPS-induced IL-6 release preincubated for 30 mins followed by LPS stimulation for 24 hrs by ELISA method; format: functional, cell-based; outline: as §4
Mus musculus [17] = assay: Protection against LPS-induced sepsis in C57/BL6 mouse model assessed as reduction in spleen enlargement at 20 mg/kg, po preincubated with compound followed by LPS stimulation for 1 hr; format: functional, organism-based; outline: as §2
J774.A1 [18] = assay: Antiinflammatory activity in LPS-induced mouse J774.A1 cells assessed as inhibition of LPS-induced TNF-alpha release preincubated for 30 mins followed by LPS stimulation for 24 hrs by ELISA method; format: functional, cell-based; outline: as §3

Question: Which results are given for `COc1cc2nccc(Oc3ccc(NC(=O)c4cn(-c5ccccc5)c5ccccc5c4=O)cc3)c2cc1OC`?
Answer: Activity (Mus musculus [1]): Active; bioavailability [2]: 36.3%; inhibition (J774.A1 [3]): Dose-Dependent Effect; inhibition (J774.A1 [4]): Dose-Dependent Effect; half-life [5]: 8.9 h; Activity (Mus musculus [6]): Active; Activity (Mus musculus [7]): Active; Activity (Mus musculus [8]): Active; IC50 (J774.A1 [9]): 1330 nM; inhibition (J774.A1 [9]; dose 1.25-10 µM, time 24.5 hrs): Dose-Dependent Effect; Tmax [10]: 5 h; Activity (Mus musculus [11]): Active; IC50 (THP-1 [12]): 1670 nM; IC50 (THP-1 [13]): 1330 nM; Activity (Mus musculus [14]): Active; AUC(0-t) [15]: 6320 ng·h/mL; Activity (Mus musculus [16]): Active; IC50 (LX-2): 2620 nM; Activity (Mus musculus [17]): Active; IC50 (J774.A1 [18]): 2400 nM; inhibition (J774.A1 [18]; dose 1.25-10 µM, time 24.5 hrs): Dose-Dependent Effect
